Assay [1] in a line: reducers of endogenous Her2 protein level, primary screen, SKBR3 breast tumor cells, AlphaScreen, ATP viability (AID 461).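 On Her2 level: lower value means less Her2 protein in the cells.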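 On viability: percent of carrier control wells set as 100% viability.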 The settings on record: 18-24 h, measured here: SKBR3 viability, ATP luminescence, at 10 µM. A general note: In Alpha technology, singlet oxygen from a donor bead excites a nearby acceptor bead.
Assay [2] deals with Receptor tyrosine-protein kinase erbB-2 (Homo sapiens) (UniProt P04626). The description is as above. The settings on record: 18-24 h, at 10 µM, stronger effect = lower value.
Chain of Receptor tyrosine-protein kinase erbB-2 (Homo sapiens) (P04626 whole entry, looked up): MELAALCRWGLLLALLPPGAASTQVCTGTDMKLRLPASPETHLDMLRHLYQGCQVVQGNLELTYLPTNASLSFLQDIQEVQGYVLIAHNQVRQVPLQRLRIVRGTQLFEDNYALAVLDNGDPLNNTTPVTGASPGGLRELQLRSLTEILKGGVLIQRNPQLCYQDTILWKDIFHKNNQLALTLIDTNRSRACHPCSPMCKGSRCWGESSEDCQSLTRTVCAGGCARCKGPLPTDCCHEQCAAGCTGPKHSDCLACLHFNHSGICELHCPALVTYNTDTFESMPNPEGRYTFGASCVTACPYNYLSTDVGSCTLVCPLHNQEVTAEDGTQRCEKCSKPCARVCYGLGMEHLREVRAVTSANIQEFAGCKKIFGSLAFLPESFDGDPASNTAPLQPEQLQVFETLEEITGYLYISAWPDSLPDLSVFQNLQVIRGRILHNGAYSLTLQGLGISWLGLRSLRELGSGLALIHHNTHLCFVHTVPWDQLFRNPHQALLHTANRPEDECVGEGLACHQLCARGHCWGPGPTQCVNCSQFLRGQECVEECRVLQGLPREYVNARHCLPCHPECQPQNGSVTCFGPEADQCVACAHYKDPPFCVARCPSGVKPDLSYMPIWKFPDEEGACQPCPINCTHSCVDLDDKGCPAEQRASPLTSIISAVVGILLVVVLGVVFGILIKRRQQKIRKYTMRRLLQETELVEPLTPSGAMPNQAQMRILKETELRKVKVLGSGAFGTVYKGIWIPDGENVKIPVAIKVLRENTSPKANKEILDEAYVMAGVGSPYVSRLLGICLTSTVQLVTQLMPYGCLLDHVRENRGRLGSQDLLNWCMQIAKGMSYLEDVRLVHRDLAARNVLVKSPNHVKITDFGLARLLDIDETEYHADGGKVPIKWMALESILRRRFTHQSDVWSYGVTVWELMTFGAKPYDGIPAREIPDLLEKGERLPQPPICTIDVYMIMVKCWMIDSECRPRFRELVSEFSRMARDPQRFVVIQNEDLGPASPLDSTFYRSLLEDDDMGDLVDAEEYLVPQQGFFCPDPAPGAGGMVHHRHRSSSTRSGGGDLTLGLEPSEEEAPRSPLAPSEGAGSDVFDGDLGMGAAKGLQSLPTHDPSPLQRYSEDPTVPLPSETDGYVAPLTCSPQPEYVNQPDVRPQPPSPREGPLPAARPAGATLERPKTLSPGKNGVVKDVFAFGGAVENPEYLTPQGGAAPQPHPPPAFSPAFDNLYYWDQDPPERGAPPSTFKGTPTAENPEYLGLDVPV
The nature of assay [3]: SK-BR-3 cell growth inhibitors, pilot screen, 24 h, human (AID 572;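 active means viability at or below 10% of carrier control in both of two separate runs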;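 further: compound exposure lasted between 18 and 24 h rather than exactly 24 h; 100% = carrier-treated control wells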). The settings on record: SK-BR-3 viability, CellTiter-Glo luminescence, at 10 µM, stronger effect = lower value. In general terms: Cellular ATP, detected with luciferase, serves as a proxy for viable cell number.
Assay [4] in a line: HUVEC growth inhibition – cell-based, human, primary screen (AID 575;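 active means viability at or below 30% in both replicate assays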;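 further: 100% = median of untreated cell wells with 0.1% DMSO on each plate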). The settings on record: HUVEC proliferation, CellTiter-Glo luminescence, 72 h; at 10 µM; stronger effect = lower value. In outline: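 System: primary human umbilical vein endothelial cells; Quantity: 1250 endothelial cells in each well; Buffer or medium: supplemented EBM, 2% fetal bovine serum; Doses: one dose, 10 µM final, 0.1% DMSO; Incubation: 72 h compound incubation; Technique: ATP-based CellTiter-Glo luminescent read; Evaluation: percent of median DMSO-control luminescence; Controls: vehicle and MePR control wells.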

Assay [5] is described as follows: growth inhibitors of H69AR lung tumor, primary screen, human, duplicate replicates (AID 580;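 active means viability at or under a set limit in both replicates, limit being median viability minus 3 SD, cut at about 48% in these data, passing the limit was not always enough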;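 further: 100% = mean luminescence of untreated wells and 0% = no signal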). The settings on record: H69AR lung tumor cells viability, ATP luminescence, 72 h; at 10 µM; stronger effect = lower value.
A short description of assay [6]: reversal of MRP1-mediated doxorubicin resistance, pilot screen, H69AR cells, doxorubicin co-treatment (AID 601;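 active means viability loss from added drug above about 55%, and viability with drug at most 40%, in both replicates, limit read from the data, passing the limit was not always enough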). The note with it: CellTiter-Glo, 72 h, at 10 µM; for differential viability (reversal): stronger effect = higher value.
A short description of assay [7]: 384-well plate pilot, post-Golgi transport modulator project, inhibition of yeast transport mutant growth (AID 636; in the data active means inhibition above about 31%). The settings on record: absorbance 615 nm, about 18 h, stronger effect = higher value.
The nature of assay [8]: growth suppression of yeast trafficking mutant, preliminary HTS, modulators of trafficking downstream of Golgi apparatus project, 1536-format plate, OD 615 nm (AID 637; in the data active means inhibition above about 30%). The settings on record: yeast transport mutant growth, absorbance 615 nm, 18 h; stronger effect = higher value.
Setting [9] is: H69AR cells + 2 uM doxorubicin, measured here: viability with 2 uM doxorubicin, stronger effect = lower value.
Setting [10] is: H69AR cells, compound alone cytotoxicity.

Active and inactive are the calls of the source.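 How the source made its calls, unless noted: active means Her2 level under about 52% in both replicate screens, with viability over 70% of control (limit read from the data); inconclusive means Her2 under the limit in one screen only, or viability under 70%; inactive means Her2 level above the set limit.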

With `CCOC(=O)c1ccc(NC(=O)CSCc2ccco2)cc1`, the viability – broadly, a read-out of living cells in per cent, often relative to untreated cells – was 108% in assay [1]; 108% (inactive) in assay [3]; 81.9% (inactive) in assay [4]; 87.7% (inactive) in assay [5]; 79.4% in assay [6] (setting [9]); 87.7% in assay [6] (setting [10]). In addition, in assay [2], the Her2 level is 100% (inactive). Further, the differential viability (reversal) in assay [6] (H69AR cells + 2 uM doxorubicin) was 8.33% (inactive). The values for the inhibition in assay [7] and in assay [8] were -5.45% (inactive) and -2.62% (inactive), respectively.

For the compound `C=CCOc1nc2c(c(=O)n(C)c(=O)n2C)n1Cc1c(Cl)cccc1Cl`, the viability in assay [1] was 97.5%; in assay [3], 97.5% (inactive); in assay [4], 94.9% (inactive); in assay [5], 80.4% (inactive); in assay [6] (setting [9]) it was 18.3%; in assay [6] (setting [10]) it was 80.4%. Also, the Her2 level in assay [2] was 83% (inactive). The differential viability (reversal) in assay [6] (H69AR cells + 2 uM doxorubicin) is 62% (active). The inhibition (as a rule, the drop in the measured response relative to a control, in per cent) in assay [7] was -3.92% (inactive); in assay [8] it was 11.9% (inactive).

For the compound `CC1(C)CC(=O)C(C(=O)CCCCC(=O)C2C(=O)CC(C)(C)CC2=O)C(=O)C1`, the viability was 99.5% in assay [1]; 99.5% (inactive) in assay [3]; 98.4% (inactive) in assay [4]; 95.1% (inactive) in assay [5]; 88.2% in assay [6] (setting [9]); 95.1% in assay [6] (setting [10]). Besides, the Her2 level in assay [2] was 158% (inactive). For the same compound, in assay [6] (H69AR cells + 2 uM doxorubicin), the differential viability (reversal) is 6.97% (inactive). In addition, the values for the inhibition in assay [7] and in assay [8] were 0.53% (inactive) and -0.5% (inactive), respectively.

`CCOC(=O)c1nnn(-c2nonc2N)c1CN1CCc2ccccc2C1`: the viability was 102% in assay [1]; 102% (inactive) in assay [3]; 96.4% (inactive) in assay [4]; 91.7% (inactive) in assay [5]; 91.7% in assay [6] (setting [9]); 91.7% in assay [6] (setting [10]). Also, the Her2 level in assay [2] was 93% (inactive). Moreover, the differential viability (reversal) in assay [6] (H69AR cells + 2 uM doxorubicin) is -0.015% (inactive). For the same compound, the figures for the inhibition in assay [7] and in assay [8] were -0.13% (inactive) and -3.02% (inactive), respectively.

Consider `Cc1nnc2n(-c3ccccc3)c(=O)c3c4c(sc3n12)CCCC4`, for which the viability is 79.5% in assay [1]; 79.5% (inactive) in assay [3]; 96.2% (inactive) in assay [4]; 85.6% (inactive) in assay [5]; 52.4% in assay [6] (setting [9]); 85.6% in assay [6] (setting [10]). Besides, the Her2 level in assay [2] was 115% (inactive). Besides, the differential viability (reversal) in assay [6] (H69AR cells + 2 uM doxorubicin) was 33.2% (inactive). The inhibition was -7.47% (inactive) in assay [7] and 0.33% (inactive) in assay [8].

Turning to `CC(C(=O)N1CCCCC1)n1sc2ccccc2c1=O` (stereo not given), the viability was 119% in assay [1]; 119% (inactive) in assay [3]; 88% (inactive) in assay [4]; 87.4% (inactive) in assay [5]; 84.3% in assay [6] (setting [9]); 87.4% in assay [6] (setting [10]). The Her2 level in assay [2] was 102% (inactive). Besides, in assay [6] (H69AR cells + 2 uM doxorubicin), the differential viability (reversal) was 3.18% (inactive). The values for the inhibition in assay [7] and in assay [8] were -1.71% (inactive) and 11.4% (inactive), respectively.

With `O=C(O)c1cc(-c2ccccc2Cl)n[nH]1`, the viability in assay [1] was 92%; in assay [3] it was 92% (inactive); in assay [4] it was 95.6% (inactive); in assay [5], 81% (inactive); in assay [6] (setting [9]), 79.2%; in assay [6] (setting [10]), 81%. For the same compound, the Her2 level in assay [2] is 93.5% (inactive). Besides, the differential viability (reversal) in assay [6] (H69AR cells + 2 uM doxorubicin) was 1.79% (inactive). For the same compound, the inhibition in assay [7] was -2.34% (inactive); in assay [8], 2.38% (inactive).

Take `S=c1[nH]nc(-c2cccc(Br)c2)o1`: the viability is 91% in assay [1]; 91% (inactive) in assay [3]; 88.2% (inactive) in assay [4]; 96.1% (inactive) in assay [5]; 92.6% in assay [6] (setting [9]); 96.1% in assay [6] (setting [10]). Moreover, in assay [2], the Her2 level is 130% (inactive). Moreover, the differential viability (reversal) in assay [6] (H69AR cells + 2 uM doxorubicin) was 3.51% (inactive). The inhibition is -1.58% (inactive) in assay [7] and -8.83% (inactive) in assay [8].

As to `CC(C)[C@H](NC(=O)OC(C)(C)C)c1nnc(SCC(=O)Nc2ccc(Br)cc2)o1`, the viability in assay [1] was 96.5%; in assay [3], 96.5% (inactive); in assay [4], 87.5% (inactive); in assay [5] it was 93.9% (inactive); in assay [6] (setting [9]) it was 88.1%; in assay [6] (setting [10]), 93.9%. Moreover, the Her2 level in assay [2] is 108% (inactive). Further, in assay [6] (H69AR cells + 2 uM doxorubicin), the differential viability (reversal) is 5.79% (inactive). Also, the inhibition in assay [7] is -1.17% (inactive); in assay [8], -14% (inactive).

Take `COc1cccc(CNc2nc3nc(C)c(Cl)c(C)n3n2)c1`: the viability in assay [1] was 86.5%; in assay [3], 86.5% (inactive); in assay [4], 95.1% (inactive); in assay [5], 83.6% (inactive); in assay [6] (setting [9]) it was 83.3%; in assay [6] (setting [10]), 83.6%. Also, the Her2 level in assay [2] is 99.5% (inactive). Moreover, the differential viability (reversal) in assay [6] (H69AR cells + 2 uM doxorubicin) is 0.33% (inactive). The inhibition in assay [7] was -4.93% (inactive); in assay [8], -2.38% (inactive).

Take `CN(C)S(=O)(=O)c1ccc2c(c1)C(CC(=O)O)OC2=O` (stereo not given): the viability in assay [1] was 94%; in assay [3], 94% (inactive); in assay [4] it was 111% (inactive); in assay [5], 96.1% (inactive); in assay [6] (setting [9]), 96.9%; in assay [6] (setting [10]) it was 96.1%. Also, in assay [2], the Her2 level was 96.5% (inactive). In assay [6] (H69AR cells + 2 uM doxorubicin), the differential viability (reversal) is -0.855% (inactive). Moreover, the inhibition in assay [7] was -1.6% (inactive); in assay [8] it was 17.1% (inactive).

Consider `O=C(O)COc1ccc(Oc2ccccc2)cc1`, for which the viability in assay [1] was 102%; in assay [3], 102% (inactive); in assay [4], 96.1% (inactive); in assay [5], 109% (inactive); in assay [6] (setting [9]), 96%; in assay [6] (setting [10]), 109%. Besides, in assay [2], the Her2 level was 106% (inactive). For the same compound, in assay [6] (H69AR cells + 2 uM doxorubicin), the differential viability (reversal) was 13.3% (inactive). In addition, the inhibition in assay [7] is 0.26% (inactive); in assay [8], -3.55% (inactive).

In the case of `CC1CCCCC1NC(=O)c1nn(C)c(=O)c2ccccc12` (stereo not given), the viability in assay [1] was 88%; in assay [3], 88% (inactive); in assay [4], 90.4% (inactive); in assay [5] it was 89.2% (inactive); in assay [6] (setting [9]) it was 75.8%; in assay [6] (setting [10]), 89.2%. The Her2 level in assay [2] is 104% (inactive). Also, in assay [6] (H69AR cells + 2 uM doxorubicin), the differential viability (reversal) is 13.3% (inactive). The inhibition in assay [7] is -1.69% (inactive); in assay [8], -10% (inactive).

As to `O=C(C1CCN(S(=O)(=O)c2cccnc2)CC1)N1CCN(c2ccc(Cl)cc2)CC1`, the viability is 84% in assay [1]; 84% (inactive) in assay [3]; 70.2% (inactive) in assay [4]; 89.7% (inactive) in assay [5]; 70.9% in assay [6] (setting [9]); 89.7% in assay [6] (setting [10]). In addition, the Her2 level in assay [2] was 81% (inactive). Besides, the differential viability (reversal) in assay [6] (H69AR cells + 2 uM doxorubicin) was 18.8% (inactive). Further, the inhibition in assay [7] was -2.11% (inactive); in assay [8], -4.44% (inactive).

(Values after PubChem BioAssay.)
